Assay results taken from ChEMBL document CHEMBL3400070, “Determination of the active stereoisomer of the MEP pathway-targeting antimalarial agent MMV008138, and initial structure-activity studies” (Bioorg Med Chem Lett, 2015).
Calls of active or inactive are those of the source. No cut-off for these calls is given here.

Tests used:
Format in all cases: functional
Escherichia coli = test: Antibacterial activity against Escherichia coli BL21(DE3) after 18 hrs by cell density meter
How it was run: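 Overnight culture (37 °C, 200 rpm) diluted 100-fold into LB, grown to OD600 ~0.6, then diluted 10,000-fold; mixed 1:1 with compound prediluted in LB at 500, 250 and 125 μM; 5% DMSO final. Incubated 18 h, 37 °C, 200 rpm; growth normalized to untreated inoculum and compared with 5% DMSO vehicle; controls fosmidomycin 100 μM, uninoculated medium; three independent experiments.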

Plasmodium falciparum [1] = test: Antimalarial activity against MRA-150, chloroquine, pyrimethamine, mefloquine-resistant asexual blood stage Plasmodium falciparum Dd2 after 72 hrs by SYBR green assay; conditions: Dd2, 72 h
How it was run: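 Dd2 parasites were kept in O-positive human erythrocytes in RPMI 1640 with Albumax I, hypoxanthine and HEPES. Ring-stage cultures (1% hematocrit, 1% parasitemia) were given eight- or ten-point dilutions of 20 to 0.02 μM in 0.1% DMSO for 72 h at 37 °C under low O2. Growth was read by SYBR green, with uninfected-erythrocyte background and normalisation to untreated 0.1% DMSO controls. IC50 came from a four-parameter variable-slope fit, mean of ≥2 independent experiments ± S.D.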

Plasmodium falciparum [2] = test: Antimalarial activity against MRA-150, chloroquine, pyrimethamine, mefloquine-resistant asexual blood stage Plasmodium falciparum Dd2 assessed as rescue at 2.5 uM after 72 hrs by SYBR green assay in presence of 200 uM IPP
Plasmodium falciparum [3] = test: Antimalarial activity against MRA-150, chloroquine, pyrimethamine, mefloquine-resistant asexual blood stage Plasmodium falciparum Dd2 assessed as rescue after 72 hrs by SYBR green assay in presence of 200 uM IPP; conditions: Dd2, 72 h
How it was run: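 Ring-stage Dd2 cultures (1% hematocrit, 1% parasitemia, human erythrocytes) were grown with 200 μM IPP and a 10 to 0.02 μM serial dilution for 72 h at 37 °C under reduced O2. Growth was read by SYBR green and normalised to untreated 0.1% DMSO controls. Data are the mean ± S.D. of two or more independent experiments.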

Plasmodium falciparum [4] = test: Antimalarial activity against MRA-150, chloroquine, pyrimethamine, mefloquine-resistant asexual blood stage Plasmodium falciparum Dd2 assessed as rescue at 5 uM after 72 hrs by SYBR green assay in presence of 200 uM IPP
Plasmodium falciparum [5] = test: Antimalarial activity against MRA-150, chloroquine, pyrimethamine, mefloquine-resistant asexual blood stage Plasmodium falciparum Dd2 assessed as rescue at 10 uM after 72 hrs by SYBR green assay in presence of 200 uM IPP
How it was run: (§1)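 Single-concentration test (10 or 20 μM) run with or without 200 μM IPP on ring-stage Dd2 cultures (1% hematocrit, 1% parasitemia) in human erythrocytes. Incubation was 72 h at 37 °C under reduced O2. Growth was read by SYBR green, with background from uninfected erythrocytes and normalisation to untreated DMSO vehicle controls.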

Plasmodium falciparum [6] = test: Antimalarial activity against MRA-150, chloroquine, pyrimethamine, mefloquine-resistant asexual blood stage Plasmodium falciparum Dd2 at 20000 nM after 72 hrs by SYBR green assay; conditions: Dd2, 72 h, read-out: GI; how it was run: as §1
Plasmodium falciparum [7] = test: Antimalarial activity against MRA-150, chloroquine, pyrimethamine, mefloquine-resistant asexual blood stage Plasmodium falciparum Dd2 at 10000 nM after 72 hrs by SYBR green assay; conditions: Dd2, 72 h, read-out: GI; how it was run: as §1
Plasmodium falciparum [8] = test: Antimalarial activity against MRA-150, chloroquine, pyrimethamine, mefloquine-resistant asexual blood stage Plasmodium falciparum Dd2 assessed as rescue at 20 uM after 72 hrs by SYBR green assay in presence of 200 uM IPP; how it was run: as §1

Compound: CNC(=O)[C@@H]1Cc2c([nH]c3ccccc23)[C@@H](c2ccc(C)cc2Cl)N1
- Activity (Escherichia coli): inactive
- IC50 (Plasmodium falciparum [1]): 340 nM
- Activity (Plasmodium falciparum [2]): 100%

Compound: O=C(O)[C@@H]1Cc2c([nH]c3ccccc23)[C@@H](c2ccc(F)cc2F)N1
- Activity (Escherichia coli): inactive
- IC50 (Plasmodium falciparum [3]): > 10000 nM
- Activity (Plasmodium falciparum [4]): 100%
- IC50 (Plasmodium falciparum [1]): 780 nM

Compound: CNC(=O)[C@@H]1Cc2c([nH]c3ccccc23)[C@@H](c2ccc(Cl)cc2Cl)N1
- Activity (Escherichia coli): inactive
- IC50 (Plasmodium falciparum [3]): > 10000 nM
- IC50 (Plasmodium falciparum [1]): 190 nM
- Activity (Plasmodium falciparum [2]): 100%

Compound: Cc1cc(Cl)ccc1[C@H]1N[C@H](C(=O)O)Cc2c1[nH]c1ccccc21
- Activity (Escherichia coli): inactive
- IC50 (Plasmodium falciparum [3]): > 10000 nM
- IC50 (Plasmodium falciparum [1]): 700 nM
- Activity (Plasmodium falciparum [2]): 100%

Compound: Cc1ccc([C@@H]2N[C@H](C(=O)O)Cc3c2[nH]c2ccccc32)c(C)c1
- IC50 (Plasmodium falciparum [1]): > 10000 nM

Compound: CNNC(=O)[C@@H]1Cc2c([nH]c3ccccc23)[C@@H](c2ccc(Cl)cc2Cl)N1
- IC50 (Plasmodium falciparum [1]): 1940 nM
- Activity (Plasmodium falciparum [5]): 80%

Compound: O=C(O)C1Cc2c([nH]c3ccccc23)C(c2ccc(Cl)cc2Cl)N1 (stereo not given)
- IC50 (Plasmodium falciparum [1]): 210 nM
- Activity (Plasmodium falciparum [2]): 100%

Compound: COC(=O)[C@@H]1Cc2c([nH]c3ccccc23)[C@@H](c2ccccc2)N1
- inhibition of growth at 20 µM (Plasmodium falciparum [6]): 20%

Compound: O=C(O)[C@@H]1Cc2c([nH]c3ccccc23)[C@H](c2ccc(F)cc2F)N1
- IC50 (Plasmodium falciparum [1]): > 20000 nM

Compound: CC(C)NC(=O)[C@@H]1Cc2c([nH]c3ccccc23)[C@@H](c2ccc(Cl)cc2Cl)N1
- inhibition of growth at 10 µM (Plasmodium falciparum [7]): 50%

Compound: O=C(O)[C@@H]1Cc2c([nH]c3ccccc23)[C@@H](c2ccccc2)N1
- IC50 (Plasmodium falciparum [1]): > 10000 nM

Compound: CNC(=O)[C@@H]1Cc2c([nH]c3ccccc23)[C@@H](c2ccc(C(F)(F)F)cc2C(F)(F)F)N1
- IC50 (Plasmodium falciparum [1]): > 10000 nM

Compound: COC(=O)[C@H]1Cc2c([nH]c3ccccc23)[C@H](c2ccc(Cl)cc2Cl)N1
- IC50 (Plasmodium falciparum [1]): 7700 nM
- Activity (Plasmodium falciparum [8]): 0%

Compound: O=C(O)[C@@H]1Cc2c([nH]c3ccccc23)[C@@H](c2ccc(C(F)(F)F)cc2C(F)(F)F)N1
- IC50 (Plasmodium falciparum [1]): > 10000 nM

Compound: COC(=O)[C@@H]1Cc2c([nH]c3ccccc23)[C@@H](c2ccc(Cl)cc2Cl)N1
- IC50 (Plasmodium falciparum [1]): 6800 nM
- Activity (Plasmodium falciparum [8]): 20%

Compound: O=C(O)[C@@H]1Cc2c([nH]c3ccccc23)[C@@H](c2ccc(Cl)cc2Cl)N1
- Activity (Escherichia coli): inactive
- IC50 (Plasmodium falciparum [3]): > 10000 nM
- IC50 (Plasmodium falciparum [1]): 250 nM
- Activity (Plasmodium falciparum [2]): 100%

Compound: CCCCNC(=O)[C@@H]1Cc2c([nH]c3ccccc23)[C@@H](c2ccc(Cl)cc2Cl)N1
- inhibition of growth at 10 µM (Plasmodium falciparum [7]): 80%

Compound: O=C(O)[C@@H]1Cc2c([nH]c3ccccc23)[C@H](c2ccccc2)N1
- IC50 (Plasmodium falciparum [1]): > 10000 nM

Compound: O=C(O)[C@@H]1Cc2c([nH]c3ccccc23)[C@H](c2ccc(Cl)cc2Cl)N1
- IC50 (Plasmodium falciparum [1]): > 10000 nM

Compound: Cc1ccc([C@H]2N[C@H](C(=O)O)Cc3c2[nH]c2ccccc32)c(Cl)c1
- Activity (Escherichia coli): inactive
- IC50 (Plasmodium falciparum [3]): > 10000 nM
- IC50 (Plasmodium falciparum [1]): 410 nM
- Activity (Plasmodium falciparum [2]): 100%

Compound: Cc1ccc([C@H]2N[C@H](C(=O)O)Cc3c2[nH]c2ccccc32)c(C)c1
- inhibition of growth at 10 µM (Plasmodium falciparum [7]): 70%

Compound: NC(=O)[C@@H]1Cc2c([nH]c3ccccc23)[C@@H](c2ccc(Cl)cc2Cl)N1
- IC50 (Plasmodium falciparum [1]): 1200 nM
- Activity (Plasmodium falciparum [5]): 50%

Compound: O=C(O)[C@@H]1Cc2c([nH]c3ccccc23)[C@@H](c2ccccc2Cl)N1
- IC50 (Plasmodium falciparum [1]): 3280 nM
- Activity (Plasmodium falciparum [5]): 60%

Compound: Cc1ccc([C@@H]2N[C@H](C(=O)O)Cc3c2[nH]c2ccccc32)c(Cl)c1
- IC50 (Plasmodium falciparum [1]): > 10000 nM

Compound: O=CN(O)CCCP(=O)(O)O [FOSMIDOMYCIN]
- Activity (Plasmodium falciparum [5]): 100%

Compound: COc1ccc([C@H]2N[C@H](C(=O)O)Cc3c2[nH]c2ccccc32)cc1OC
- IC50 (Plasmodium falciparum [1]): > 20000 nM

Compound: CN1CC(=O)N2[C@H](c3ccc4c(c3)OCO4)c3[nH]c4ccccc4c3C[C@@H]2C1=O [TADALAFIL]
- IC50 (Plasmodium falciparum [1]): > 20000 nM

Compound: COc1ccc([C@H]2N[C@H](C(=O)O)Cc3c2[nH]c2ccccc32)c(OC)c1
- IC50 (Plasmodium falciparum [1]): > 20000 nM

Compound: Clc1ccc(C2NCCc3c2[nH]c2ccccc32)c(Cl)c1 (racemic)
- IC50 (Plasmodium falciparum [1]): 10000 nM

Compound: CNC(=O)[C@@H]1Cc2c([nH]c3ccccc23)[C@@H](c2ccc(F)cc2F)N1
- Activity (Escherichia coli): inactive
- IC50 (Plasmodium falciparum [1]): 1200 nM
- Activity (Plasmodium falciparum [2]): 100%

Compound: CNC(=O)[C@@H]1Cc2c([nH]c3ccccc23)[C@@H](c2ccc(Cl)cc2C)N1
- IC50 (Plasmodium falciparum [1]): 1850 nM
- Activity (Plasmodium falciparum [5]): 50%

Compound: O=C(O)[C@H]1Cc2c([nH]c3ccccc23)[C@H](c2ccc(Cl)cc2Cl)N1
- IC50 (Plasmodium falciparum [1]): > 10000 nM

Compound: CNC(=O)[C@@H]1Cc2c([nH]c3ccccc23)[C@@H](c2ccc(C)cc2C)N1
- inhibition of growth at 10 µM (Plasmodium falciparum [7]): 70%

Compound: O=C(O)[C@H]1Cc2c([nH]c3ccccc23)[C@@H](c2ccc(Cl)cc2Cl)N1
- IC50 (Plasmodium falciparum [1]): 3000 nM
- Activity (Plasmodium falciparum [5]): 60%

Compound: O=C(NC1CCCCC1)[C@@H]1Cc2c([nH]c3ccccc23)[C@@H](c2ccc(Cl)cc2Cl)N1
- IC50 (Plasmodium falciparum [1]): 2830 nM
- Activity (Plasmodium falciparum [5]): 0%

Compound: O=C(O)[C@@H]1Cc2c([nH]c3ccccc23)[C@@H](c2ccc(Cl)cc2)N1
- IC50 (Plasmodium falciparum [1]): 1170 nM
- Activity (Plasmodium falciparum [5]): 50%
